This passage reports EC50 results from paper PMC4312754 (Neuropharmacology, 2014).

Where a chain is given by its changes, count along the chain named.

Holding throughout (assay): two-electrode voltage clamp, Xenopus oocytes
What all share (assay type): cell-based
In general terms: Two-electrode voltage clamp holds a large cell at a set potential and records current.

The target in experiment [1] is T1, 5-HT3AB receptor (Homo sapiens, UniProt O95264+P46098, O95264:E122Q/O95264:Y146A).
T1 sequence (P46098 24-478): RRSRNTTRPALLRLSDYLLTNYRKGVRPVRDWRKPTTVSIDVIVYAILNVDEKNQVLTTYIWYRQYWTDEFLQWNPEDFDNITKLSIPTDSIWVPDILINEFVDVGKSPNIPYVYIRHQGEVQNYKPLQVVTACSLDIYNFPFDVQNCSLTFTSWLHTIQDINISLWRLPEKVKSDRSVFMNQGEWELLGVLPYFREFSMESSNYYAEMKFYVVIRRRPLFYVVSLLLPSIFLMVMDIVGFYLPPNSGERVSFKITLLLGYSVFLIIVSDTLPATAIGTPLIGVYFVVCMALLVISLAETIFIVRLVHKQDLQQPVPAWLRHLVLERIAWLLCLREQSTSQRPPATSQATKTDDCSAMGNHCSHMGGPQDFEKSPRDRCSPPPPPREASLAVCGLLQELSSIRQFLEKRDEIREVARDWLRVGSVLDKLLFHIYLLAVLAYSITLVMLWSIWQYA
T1 sequence (O95264 22-441 E122Q/Y146A): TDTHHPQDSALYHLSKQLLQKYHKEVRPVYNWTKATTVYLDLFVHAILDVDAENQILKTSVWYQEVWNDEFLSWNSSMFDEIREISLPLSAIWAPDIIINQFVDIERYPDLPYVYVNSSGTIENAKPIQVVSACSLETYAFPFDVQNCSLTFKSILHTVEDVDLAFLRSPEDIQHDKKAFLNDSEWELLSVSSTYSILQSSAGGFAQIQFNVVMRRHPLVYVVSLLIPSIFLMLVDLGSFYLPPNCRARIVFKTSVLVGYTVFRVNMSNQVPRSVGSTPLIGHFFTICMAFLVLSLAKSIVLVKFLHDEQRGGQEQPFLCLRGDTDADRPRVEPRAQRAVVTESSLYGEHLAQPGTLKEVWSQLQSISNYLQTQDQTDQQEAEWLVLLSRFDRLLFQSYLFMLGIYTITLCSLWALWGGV
In outline: (§1)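 Human 5-HT3A and 5-HT3B subunits with point mutations were used. Defolliculated stage V–VI Xenopus oocytes were injected with 5–25 ng mRNA and incubated 24–72 h at 18 °C. Recordings were at 22–25 °C, holding at −60 mV. Agonist in Ca2+-free ND96 (pH 7.5) was applied for 15 s, then washed 116 s.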

The target in experiment [2] is T2, 5-HT3AB receptor (Homo sapiens, UniProt O95264+P46098, O95264:E122Q).
T2 sequence (P46098 24-478): T1 sequence (P46098 24-478)
T2 sequence (O95264 22-441 E122Q): T1 sequence (O95264 22-441 E122Q/Y146A) with A125Y
In outline:
as §1

In experiment [3] the target is T3, 5-HT3AB receptor (Homo sapiens, UniProt O95264+P46098, P46098:Y148A).
T3 sequence (P46098 24-478 Y148A): T1 sequence (P46098 24-478) with Y125A
T3 sequence (O95264 22-441): T1 sequence (O95264 22-441 E122Q/Y146A) with Q101E, A125Y
A digest of the protocol:
as §1

Experiment [4] addresses T4, 5-HT3AB receptor (Homo sapiens, UniProt O95264+P46098, O95264:E122Q/P46098:E124Q).
T4 sequence (P46098 24-478 E124Q): T1 sequence (P46098 24-478) with E101Q
T4 sequence (O95264 22-441 E122Q): T1 sequence (O95264 22-441 E122Q/Y146A) with A125Y
In outline: as §1

Experiment [5] concerns the target T5, 5-HT3A receptor (homomeric) (Homo sapiens, UniProt P46098, Y148A).
T5 sequence (P46098 24-478 Y148A): T1 sequence (P46098 24-478) with Y125A

The target of experiment [6] is T6, 5-HT3AB receptor (Homo sapiens, UniProt O95264+P46098, P46098:E124Q).
T6 sequence (P46098 24-478 E124Q): T1 sequence (P46098 24-478) with E101Q
T6 sequence (O95264 22-441): T1 sequence (O95264 22-441 E122Q/Y146A) with Q101E, A125Y
A digest of the protocol:
as §1

Experiment [7] addresses T7, 5-HT3AB receptor (Homo sapiens, UniProt O95264+P46098, O95264:E122A).
T7 sequence (P46098 24-478): T1 sequence (P46098 24-478)
T7 sequence (O95264 22-441 E122A): T1 sequence (O95264 22-441 E122Q/Y146A) with Q101A, A125Y
A digest of the protocol:
as §1

Experiment [8] addresses T8, 5-HT3AB receptor (Homo sapiens, UniProt O95264+P46098, O95264:Y146A).
T8 sequence (P46098 24-478): T1 sequence (P46098 24-478)
T8 sequence (O95264 22-441 Y146A): T1 sequence (O95264 22-441 E122Q/Y146A) with Q101E
In outline: as §1

Usually EC50 stands for the concentration giving half of the maximal effect.

Consider `N=C(N)NC(=N)Nc1cccc(Cl)c1` [mCPBG], for which the EC50 in experiment [1] stood at 3.5 ± 0.1 µM; in experiment [2], 2.3 ± 0.1 µM; in experiment [3] it was 11.2 ± 0.6 µM; in experiment [4] it was 2.4 ± 0.4 µM; in experiment [5], 24.7 ± 0.9 µM; in experiment [6], 3 ± 0.7 µM. Moreover, the EC50 in experiment [7] is 2.4 ± 0.1 µM; in experiment [8], 4.3 ± 0.3 µM.
